Assay results pooled from the literature.
Compare with care: the assays were run in different laboratories.
Target: Calcium/calmodulin-dependent protein kinase kinase 1 (CAMKK1, Homo sapiens, UniProt Q8N5S9)

Cc1nccc(COC(=O)N2C[C@@H]3[C@@H](CNC(=O)c4ccc5[nH]nnc5c4)[C@@H]3C2)n1
remaining binding (cell-free assay, competition with immobilised ligand; 1 µM): 100%

O=C1Nc2ccc(Cl)cc2C1=Cc1cc(Cl)c(O)c(Cl)c1
remaining signal (cell-free assay; 0.5 µM): 52.5%

CN(c1ncccc1CNc1nc(Nc2ccc3c(c2)CC(=O)N3)ncc1C(F)(F)F)S(C)(=O)=O
inhibition (enzyme activity, inhibitor; 1 µM): 46%

CN1CC(Oc2cnc(C#N)cc2-c2ccn3nc(NC(=O)C4CC4)cc3c2)C1
inhibition (enzyme activity, inhibitor; 1 µM): 3%

CCN1CCC2(CC1)NC(=O)c1c(c3ccc(Cl)c(Cl)c3n1C)C2C#N (racemic)
ΔTm (thermal stability, DSF; 10 µM): -0.1 °C

CC1=C(C#N)C(c2ccc3c(c2)c(NC(=O)c2ccccc2C)nn3C)C(C#N)=C(C)N1
remaining binding (cell-free assay, competition with immobilised ligand; 1 µM): 100%

Cc1ccc(C(=O)Nc2ccc(CN3CCN(C)CC3)c(C(F)(F)F)c2)cc1C#Cc1cnc2cccnn12
remaining activity (enzyme activity, inhibitor; 23.5 nM): 85%

CC(C)(O)[C@H]1CC[C@H](Nc2ccc3ncc(-c4cccc(C(F)(F)F)c4)n3n2)CC1
remaining activity (enzyme activity, inhibitor; 1 µM): 91.8%

O=C(Nc1cnn(-c2csc(C(=O)NC3COC3)c2)c1)Nc1ccccc1Cl
remaining activity (enzyme activity, inhibitor; 5 µM): 130%

Cn1c2c(c3ccc(Cl)c(Cl)c31)C(C#N)C1(CCN(C(=O)OC(C)(C)C)CC1)NC2=O (racemic)
ΔTm (thermal stability, DSF; 10 µM): -0.1 °C

NS(=O)(=O)c1cc(NC(=O)Cc2ccccc2)ccc1Oc1cccc(Cl)c1
remaining binding (cell-free assay, competition with immobilised ligand; 1 µM): 100%

c1ccc(CNc2nc(N3CCOc4ccccc43)nc3c2CCCC3)cc1
inhibition (target engagement in cells, inhibitor, chemoproteomics; 20 mM): -7.1%

CC(C)(C)c1nc2c(s1)c1nc(N)ncc1c1ccc(NS(=O)(=O)c3c(F)cccc3F)c(F)c12
remaining activity (enzyme activity, inhibitor, radiometric; 1 µM): 88%

N#CCCc1ccc2c(c1)-c1[nH]c3ccc([N+](=O)[O-])cc3c1CC(=O)N2
remaining signal (cell-free assay; 0.5 µM): 86.7%

O=c1nc(-c2ccccn2)sc2ccccc12
remaining binding (binding, competition with immobilised ligand; 1 µM): 96%

O=C1NC(=O)c2cc(Nc3ccc(F)cc3)c(Nc3ccc(F)cc3)cc21
remaining signal (cell-free assay; 0.5 µM): 90.2%

CCCOc1ccc([C@H]2[C@H](C(=O)O)[C@@H](c3ccc4c(c3)OCO4)CN2CC(=O)Nc2c(CC)cccc2CC)cc1
remaining binding (cell-free assay, competition with immobilised ligand; 1 µM): 86%

Cn1c2c(Cl)c(Cl)ccc2c2cn[nH]c(=O)c21
ΔTm (thermal stability, DSF; 10 µM): 0.5 °C
